From ChEMBL document CHEMBL1212806, “Chemoselective small molecules that covalently modify one lysine in a non-enzyme protein in plasma” (Nat Chem Biol, 2010)
Active and inactive are the calls of the source. No cut-off for these calls is given here.

How the values were obtained:
[1] = molecular target: T1, Transthyretin (Homo sapiens, UniProt P02766); experiment: Inhibition of wild type TTR amyloidogenesis assessed as inhibition of fibril formation after 72 hrs at pH 4.4 by spectrophotometry relative to untreated control
[2] = Toxicity in human IMR32 cells assessed as reduction of cell viability after 24 hrs by resazurin reduction assay; type: cell-based; details: imr-32, 24 h
How it was run: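 IMR-32 cells (6,000/well, overnight) were exposed 24 h at 37 °C to compound preincubated 18 h at 37 °C in HBSS without TTR, diluted 1:1 in supplemented Opti-MEM. Viability was read by resazurin fluorescence (Ex/Em 530/590, 1 h), as % of vehicle-treated cells after blank subtraction.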

[3] = molecular target: T1, Transthyretin; experiment: Inhibition of wild type TTR amyloidogenesis assessed as fibril formation at 1.8 to 2.7 uM after 120 hrs at pH 4.4 by spectrophotometry relative to untreated control
[4] = molecular target: T1, Transthyretin; experiment: Noncovalent binding affinity to wild type TTR T4 site assessed as fibril formation at 7.2 uM after 72 hrs at pH 4.4 by RP-HPLC analysis
[5] = molecular target: T1, Transthyretin; experiment: Noncovalent binding affinity to TTR K15A mutant T4 site assessed as fibril formation at 7.2 uM after 72 hrs at pH 4.4 by RP-HPLC analysis
[6] = molecular target: T1, Transthyretin; experiment: Inhibition of wild type TTR induced cytotoxicity in human IMR32 cells assessed as cell viability after 24 hrs by resazurin reduction assay; type: cell-based; details: IMR-32
How it was run: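 IMR-32 neuroblastoma cells were seeded at 6,000/well in Opti-MEM with 5% FBS and grown overnight. Cold-purified WT-TTR in HBSS was preincubated 18 h at 37 °C with compound, then diluted 1:1 in supplemented Opti-MEM onto cells. After 24 h at 37 °C, resazurin was added and fluorescence read (Ex/Em 530/590) after 1 h. Results are % of vehicle, blank-subtracted, mean ± SE of 2 experiments, at least triplicate.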

[7] = molecular target: T1, Transthyretin; experiment: Binding affinity to wild-type TTR assessed as nonchemoselective conjugation of TTR after 18 hrs by C18-RP-HPLC
[8] = Binding affinity to TTR K15A mutant assessed as nonchemoselective conjugation of TTR after 18 hrs by C18-RP-HPLC
[9] = organism: Homo sapiens; experiment: Binding affinity to TTR K15A mutant tetramer in human plasma assessed as covalent chemoselective amide bond formation with residue-15 of TTR subunit at 7.2 uM after 18 hrs by RP-HPLC analysis; type: cell-free
[10] = molecular target: T1, Transthyretin; experiment: Stabilization of wild-type TTR tetramer assessed as time needed for 95% TTR-compound conjugate formation by C18-RP-HPLC
[11] = molecular target: T1, Transthyretin; experiment: Inhibition of wild type TTR amyloidogenesis assessed as fibril formation at […] after 72 hrs at pH 4.4 by spectrophotometry relative to untreated control; design: scale not given: the % may be the effect or the level left
[12] = test system: Transthyretin (Homo sapiens), P02766 [V50M]; experiment: Inhibition of TTR V30M mutant amyloidogenesis assessed as fibril formation at […] after 72 hrs at pH 4.4 by spectrophotometry relative to untreated control; design: scale not given: the % may be the effect or the level left
[13] = molecular target: T1, Transthyretin; experiment: Inhibition of wild type TTR amyloidogenesis assessed as fibril formation at 7.2 uM after 72 hrs at pH 4.4 by spectrophotometry relative to untreated control; design: scale not given: the % may be the effect or the level left
[14] = test system: Transthyretin (Homo sapiens), P02766 [V50M]; experiment: Inhibition of TTR V30M mutant amyloidogenesis assessed as fibril formation at 7.2 uM after 72 hrs at pH 4.4 by spectrophotometry relative to untreated control; design: scale not given: the % may be the effect or the level left
[15] = molecular target: T1, Transthyretin; experiment: Binding affinity to wild type TTR in human plasma assessed as covalent modification of TTR subunit after 18 hrs by RP-HPLC analysis; type: cell-free
[16] = molecular target: T1, Transthyretin; experiment: Binding affinity to wild type TTR tetramer in human plasma assessed as covalent chemoselective amide bond formation with Lys15 residue of TTR subunit at 7.2 uM after 18 hrs by RP-HPLC analysis; type: cell-free
[17] = molecular target: T1, Transthyretin; experiment: Stabilization of wild-type TTR tetramer assessed as rate of TTR-compound conjugate formation by C18-RP-HPLC
[18] = molecular target: T1, Transthyretin; experiment: Binding affinity to TTR in human plasma at 10.8 uM after 24 hrs RP-HPLC analysis; type: cell-free
[19] = molecular target: T1, Transthyretin; experiment: Binding affinity to wild type TTR assessed as induction of benzoylation at Lys15 residue of TTR subunit by LC-MS method

inhibition [1]	Activity [7]	Activity [9]	TIME [10]	Activity [11]	Activity [12]	Activity [13]	Activity [14]	Activity [15]	Activity [16]	Activity [18]	Activity [19]	Structure (SMILES)	Activity [2]	inhibition [6]	further results
Dose-dependent effect	–	–	–	–	–	–	–	–	–	–	–	Cc1cc(/C=C/c2cccc(C(=O)O)c2)cc(C)c1O	Non-toxic	Dose-dependent effect	IC50 [1]: 3070 nM; inhibition [3]: Active; Activity [4]: Active; Activity [5]: Active
–	Active	–	–	–	–	–	–	–	–	–	–	Cc1cc(/C=C/c2ccc(C(=O)Oc3ccccc3[N+](=O)[O-])cc2)cc(C)c1O	–	–	Activity [8]: Active
–	–	inactive	21.9 h	–	–	–	–	–	–	–	–	Cc1cc(/C=C/c2cccc(C(=O)Oc3ccc(F)cc3)c2)cc(C)c1O	Non-toxic	–	–
Dose-dependent effect	–	inactive	1.35 h	16%	34%	2%	3%	48%	Active	Active	Active	Cc1cc(/C=C/c2cccc(C(=O)Sc3ccccc3)c2)cc(C)c1O	Non-toxic	Dose-dependent effect	T1/2 [17]: 15 min
Dose-dependent effect	–	inactive	21.2 h	12%	17%	2%	3%	36%	Active	Active	Active	O=C(Sc1ccccc1)c1cccc(/C=C/c2cc(Br)c(O)c(Br)c2)c1	–	–	–
Dose-dependent effect	–	inactive	0.983 h	21%	33%	4%	3%	49%	Active	Active	Active	Cc1cc(/C=C/c2cccc(C(=O)Oc3ccccc3[N+](=O)[O-])c2)cc(C)c1O	–	–	IC50 [1]: 2260 nM; T1/2 [17]: 5 min
Dose-dependent effect	–	–	–	–	–	–	–	–	–	–	–	Cc1cc(/C=C/c2ccccc2)cc(C)c1O	Non-toxic	Dose-dependent effect	inhibition [3]: Active; Activity [4]: Active; Activity [5]: Active
–	Active	–	–	–	–	–	–	–	–	–	–	Cc1cc(/C=C/c2ccc(C(=O)Sc3ccccc3)cc2)cc(C)c1O	–	–	–
–	Active	–	–	–	–	–	–	–	–	–	–	Cc1cc(/C=C/c2ccc(C(=O)Oc3ccc(F)cc3)cc2)cc(C)c1O	–	–	–
